Measured values as given in ChEMBL document CHEMBL4033737, “Anti-mycobacterial alkaloids, cyclic 3-alkyl pyridinium dimers, from the Indonesian marine sponge Haliclona sp” (2017).
Counter-ions that a name gives are not always drawn. The source made the active and inactive calls. No cut-off for these calls is given here.

Legend:
[1] = test system: Mycolicibacterium smegmatis; test: Antibacterial activity against Mycobacterium smegmatis NBRC 3207 at 1 ug/disc incubated at 37 degC for 2 days by paper disc method; type: functional
In short: (§1)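 M. smegmatis NBRC 3207 kept as 20% glycerol stock at -80°C. Grown in Middlebrook 7H9 with 0.05% polysorbate 80, 0.5% glycerol and 10% OADC at 37°C for 2 days, then adjusted to 1.0×10^8 CFU/mL and spread on the same medium with 1.5% agar. Sample in CH3OH dried onto 6 mm discs, plated at 37°C for 2 days, inhibition zone read (mm). Controls: streptomycin sulfate 5 µg/disc, CH3OH.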

[2] = test system: Mycolicibacterium smegmatis; test: Antibacterial activity against Mycobacterium smegmatis NBRC 3207 at 5 ug/disc incubated at 37 degC for 2 days by paper disc method; type: functional; conditions: for zone of inhibition at 5 µg/disc: NBRC 3207, 48 h, read-out: IZ; in short: as §1
[3] = test system: Mycolicibacterium smegmatis; test: Antibacterial activity against Mycobacterium smegmatis NBRC 3207 at 10 ug/disc incubated at 37 degC for 2 days by paper disc method; type: functional; conditions: NBRC 3207, 48 h, read-out: IZ; in short: as §1
[4] = test system: Mycolicibacterium smegmatis; test: Antibacterial activity against Mycobacterium smegmatis NBRC 3207 incubated at 37 degC for 2 days by paper disc method; type: functional; in short: as §1
[5] = molecular target: Dual specificity protein phosphatase 3 (Homo sapiens) (UniProt P51452); test: Inhibition of VHR (unknown origin) at 17 uM pre-incubated for 10 mins before pNPP substrate addition and measured after 30 mins
In short: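 Enzyme at 1.0 µg/mL stock, in 50 mM citrate buffer pH 6.0 with 0.1 M NaCl, 1 mM DTT and 1 mM EDTA. Sample in methanol preincubated 10 min at 37°C. pNPP (4.0 mM stock) then added, 30 min at 37°C, stopped with NaOH. Absorbance read at 405 nm. % inhibition from blank- and no-sample-control-corrected readings. Three duplicate experiments. Oleanolic acid positive control.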

[6] = molecular target: Dual specificity protein phosphatase 3 (Homo sapiens) (UniProt P51452); test: Inhibition of VHR (unknown origin) at 18 uM pre-incubated for 10 mins before pNPP substrate addition and measured after 30 mins
In short: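 VHR (1.0 µg/mL stock) in 50 mM citrate buffer pH 6.0 with 0.1 M NaCl, 1 mM DTT and 1 mM EDTA. Sample in CH3OH added, preincubated 10 min at 37°C. pNPP added (4.0 mM stock), 30 min at 37°C, stopped with NaOH, A405 read. % inhibition computed against enzyme-free blank and sample-free control. Three duplicate experiments. Oleanolic acid as positive control.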

Sequence of Dual specificity protein phosphatase 3 (Homo sapiens) (P51452 whole entry, looked up): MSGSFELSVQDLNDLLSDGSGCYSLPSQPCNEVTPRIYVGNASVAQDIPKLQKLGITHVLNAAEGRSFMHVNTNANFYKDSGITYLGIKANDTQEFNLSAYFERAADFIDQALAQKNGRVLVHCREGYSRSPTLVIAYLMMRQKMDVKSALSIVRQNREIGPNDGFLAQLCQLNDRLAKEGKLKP

| SMILES | inhibition zone (IZ) [1] | zone of inhibition at 5 µg/disc [2] [mm] | zone of inhibition at 10 µg/disc [3] [mm] | growth inhibition (GI) [4] | inhibition [5] [%] | inhibition [6] [%] | inhibition zone (IZ) [2] | zone of inhibition at 1 µg/disc ([1]; NBRC 3207, 48 h, read-out: IZ) [mm] |
| --- | --- | --- | --- | --- | --- | --- | --- | --- |
| c1cc2c[n+](c1)CCCCCCCCCCCCCCCc1ccc[n+](c1)CCCCCCCCCCCCCC2 | inactive | 9 | 13 | Dose-dependent effect | 28 |  |  |  |
| C1=C/CC[n+]2cccc(c2)CCCCCCCCCCCC[n+]2cccc(c2)CCCCCCCCCC/1 | inactive | 10 | 17 | Dose-dependent effect |  |  |  |  |
| c1cc2c[n+](c1)CCCCCCCCCCCCc1ccc[n+](c1)CCCCCCCCCCCC2 [CYCLOSTELLETAMINES A] | inactive | 9 | 14 | Dose-dependent effect |  |  |  |  |
| c1cc2c[n+](c1)CCCCCCCCCCCCCCc1ccc[n+](c1)CCCCCCCCCCCCCC2 [CYCLOSTELLETAMINES F] | inactive | 8 | 12 | Dose-dependent effect |  | 38 |  |  |
| C1=C/CC[n+]2cccc(c2)CCCCCCCCCCCCCC[n+]2cccc(c2)CCCCCCCCCC/1 | inactive | 7 | 10 | Dose-dependent effect |  |  |  |  |
| c1cc2c[n+](c1)CCCCCCCCCCCCCc1ccc[n+](c1)CCCCCCCCCCCC2 [CYCLOSTELLETAMINES B] | inactive |  | 8 | Dose-dependent effect |  |  | inactive |  |
| CN[C@@H]1[C@H](O[C@H]2[C@H](O[C@H]3[C@H](O)[C@@H](O)[C@H](N=C(N)N)[C@@H](O)[C@@H]3N=C(N)N)O[C@@H](C)[C@]2(O)C=O)O[C@@H](CO)[C@H](O)[C@H]1O [STREPTOMYCIN SULFATE] |  | 35 |  |  |  |  |  | 20 |
| c1cc2c[n+](c1)CCCCCCCCCCCCCc1ccc[n+](c1)CCCCCCCCCCCCC2 | inactive |  | 8 | Dose-dependent effect |  |  | inactive |  |
| c1cc2c[n+](c1)CCCCCCCCCCCCCCc1ccc[n+](c1)CCCCCCCCCCCCC2 [CYCLOSTELLETAMINES E] | inactive | 7 | 12 | Dose-dependent effect |  |  |  |  |
